Results reported in ChEMBL document CHEMBL3758165, “In vitro interactions between anidulafungin and nonsteroidal anti-inflammatory drugs on biofilms of Candida spp” (2016).

Tests used:
Assay type in all cases: functional
[1] = tested on: Candida albicans; test: Antibiofilm activity against Candida albicans ATCC 24433 by two dimensional checkerboard dilution method
Outline: (§1)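 Biofilms grown on sterilized PVC disks: 1·10^6 cfu/ml Candida cells adhered for 1.5 h at 37 °C with shaking, washed with PBS, then matured 48 h at 37 °C in RPMI 1640 (MOPS, pH 7). Preformed biofilms were washed and exposed to drug, alone or in two-dimensional checkerboard combination, in RPMI 1640 for 24 h at 37 °C on a rocker.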

[2] = tested on: Candida albicans; test: Antibiofilm activity against Candida albicans ATCC 90028 by two dimensional checkerboard dilution method; outline: as §1
[3] = tested on: Nakaseomyces glabratus; test: Antibiofilm activity against Candida glabrata 18a10 by two dimensional checkerboard dilution method; outline: as §1
[4] = tested on: Candida albicans; test: Antibiofilm activity against Candida albicans ATCC 10231 by two dimensional checkerboard dilution method; outline: as §1
[5] = tested on: Meyerozyma guilliermondii; test: Antibiofilm activity against Candida guilliermondii a83 by two dimensional checkerboard dilution method; outline: as §1
[6] = tested on: Candida albicans; test: Antibiofilm activity against Candida albicans 17a18 by two dimensional checkerboard dilution method; outline: as §1
[7] = tested on: Nakaseomyces glabratus; test: Antibiofilm activity against Candida glabrata ATCC 15126 by two dimensional checkerboard dilution method; outline: as §1
[8] = tested on: Meyerozyma guilliermondii; test: Antibiofilm activity against Candida guilliermondii ATCC 6260 by two dimensional checkerboard dilution method; outline: as §1
[9] = tested on: Candida albicans; test: Antibiofilm activity against Candida albicans 17a18 assessed as fractional inhibitory concentration by two dimensional checkerboard dilution method in presence of anidulafungin
Outline: (§2)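 Biofilms grown on PVC disks: 1·10^6 cfu/ml in RPMI 1640 (MOPS, pH 7), 1.5 h adhesion at 37 °C with shaking, PBS wash, 48 h maturation at 37 °C. Preformed biofilms exposed 24 h at 37 °C to anidulafungin/NSAID checkerboard combinations in RPMI. XTT-menadione reduction read at 490 nm. SMIC = 50% metabolic reduction versus drug-free control. Triplicate runs on different days; FIC index calculated.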

[10] = tested on: Candida albicans; test: Antibiofilm activity against Candida albicans ATCC 10231 assessed as fractional inhibitory concentration by two dimensional checkerboard dilution method in presence of anidulafungin; outline: as §2
[11] = tested on: Meyerozyma guilliermondii; test: Potentiation of anidulafungin-induced antibiofilm activity against Candida guilliermondii a83 at 0.1 uM to 100 mM after 48 hrs by XTT reduction assay relative to control; design: scale not given: the % may be the effect or the level left; outline: as §1
[12] = tested on: Candida albicans; test: Potentiation of anidulafungin-induced antibiofilm activity against Candida albicans ATCC 90028 assessed as anidulafungin-fractional inhibitory concentration index by two dimensional checkerboard dilution method; outline: as §2
[13] = tested on: Candida albicans; test: Antibiofilm activity against Candida albicans ATCC 24433 assessed as fractional inhibitory concentration by two dimensional checkerboard dilution method in presence of anidulafungin; outline: as §2
[14] = tested on: Candida albicans; test: Antibiofilm activity against Candida albicans ATCC 10231 by two dimensional checkerboard dilution method in presence of anidulafungin; outline: as §1
[15] = tested on: Candida albicans; test: Potentiation of anidulafungin-induced antibiofilm activity against Candida albicans 17a18 at 0.1 uM to 100 mM after 48 hrs by XTT reduction assay relative to control; design: scale not given: the % may be the effect or the level left; outline: as §1
[16] = tested on: Nakaseomyces glabratus; test: Antibiofilm activity against Candida glabrata 18a10 at 0.1 uM to 100 mM after 48 hrs by XTT reduction assay relative to control; design: scale not given: the % may be the effect or the level left; outline: as §1
[17] = tested on: Meyerozyma guilliermondii; test: Antibiofilm activity against Candida guilliermondii a83 at 0.1 uM to 100 mM after 48 hrs by XTT reduction assay relative to control; design: scale not given: the % may be the effect or the level left; outline: as §1
[18] = tested on: Candida albicans; test: Potentiation of anidulafungin-induced antibiofilm activity against Candida albicans ATCC 10231 at 0.1 uM to 100 mM after 48 hrs by XTT reduction assay relative to control; design: scale not given: the % may be the effect or the level left; outline: as §1
[19] = tested on: Nakaseomyces glabratus; test: Antibiofilm activity against Candida glabrata ATCC 15126 at 0.1 uM to 100 mM after 48 hrs by XTT reduction assay relative to control; design: scale not given: the % may be the effect or the level left; outline: as §1
[20] = tested on: Nakaseomyces glabratus; test: Potentiation of anidulafungin-induced antibiofilm activity against Candida glabrata ATCC 15126 at 0.1 uM to 100 mM after 48 hrs by XTT reduction assay relative to control; design: scale not given: the % may be the effect or the level left; outline: as §1
[21] = tested on: Meyerozyma guilliermondii; test: Potentiation of anidulafungin-induced antibiofilm activity against Candida guilliermondii a410 at 0.1 uM to 100 mM after 48 hrs by XTT reduction assay relative to control; design: scale not given: the % may be the effect or the level left; outline: as §1
[22] = tested on: Meyerozyma guilliermondii; test: Potentiation of anidulafungin-induced antibiofilm activity against Candida guilliermondii a83 assessed as anidulafungin-fractional inhibitory concentration index by two dimensional checkerboard dilution method; outline: as §2
[23] = tested on: Meyerozyma guilliermondii; test: Antibiofilm activity against Candida guilliermondii a83 assessed as fractional inhibitory concentration by two dimensional checkerboard dilution method in presence of anidulafungin; outline: as §2
[24] = tested on: Candida albicans; test: Potentiation of anidulafungin-induced antibiofilm activity against Candida albicans 17a18 assessed as anidulafungin-fractional inhibitory concentration index by two dimensional checkerboard dilution method; outline: as §2
[25] = tested on: Meyerozyma guilliermondii; test: Potentiation of anidulafungin-induced antibiofilm activity against Candida guilliermondii ATCC 6260 at 0.1 uM to 100 mM after 48 hrs by XTT reduction assay relative to control; design: scale not given: the % may be the effect or the level left; outline: as §1
[26] = tested on: Nakaseomyces glabratus; test: Potentiation of anidulafungin-induced antibiofilm activity against Candida glabrata 18a10 assessed as anidulafungin-fractional inhibitory concentration index by two dimensional checkerboard dilution method; outline: as §2
[27] = tested on: Candida albicans; test: Antibiofilm activity against Candida albicans ATCC 90028 by two dimensional checkerboard dilution method in presence of anidulafungin; outline: as §1
[28] = tested on: Candida albicans; test: Antibiofilm activity against Candida albicans ATCC 24433 by two dimensional checkerboard dilution method in presence of anidulafungin; outline: as §1
[29] = tested on: Candida albicans; test: Antibiofilm activity against Candida albicans ATCC 90028 assessed as fractional inhibitory concentration by two dimensional checkerboard dilution method in presence of anidulafungin; outline: as §2
[30] = tested on: Meyerozyma guilliermondii; test: Potentiation of anidulafungin-induced antibiofilm activity against Candida guilliermondii ATCC 6260 assessed as anidulafungin-fractional inhibitory concentration index by two dimensional checkerboard dilution method; outline: as §2
[31] = tested on: Candida albicans; test: Potentiation of anidulafungin-induced antibiofilm activity against Candida albicans ATCC 10231 assessed as anidulafungin-fractional inhibitory concentration index by two dimensional checkerboard dilution method; outline: as §2
[32] = tested on: Candida albicans; test: Potentiation of anidulafungin-induced antibiofilm activity against Candida albicans ATCC 24433 assessed as anidulafungin-fractional inhibitory concentration index by two dimensional checkerboard dilution method; outline: as §2
[33] = tested on: Nakaseomyces glabratus; test: Potentiation of anidulafungin-induced antibiofilm activity against Candida glabrata ATCC 15126 assessed as anidulafungin-fractional inhibitory concentration index by two dimensional checkerboard dilution method; outline: as §2
[34] = tested on: Meyerozyma guilliermondii; test: Antibiofilm activity against Candida guilliermondii a410 by two dimensional checkerboard dilution method in presence of anidulafungin; outline: as §1
[35] = tested on: Meyerozyma guilliermondii; test: Potentiation of anidulafungin-induced antibiofilm activity against Candida guilliermondii a410 assessed as anidulafungin-fractional inhibitory concentration index by two dimensional checkerboard dilution method; outline: as §2
[36] = tested on: Candida albicans; test: Antibiofilm activity against Candida albicans 17a18 at 0.1 uM to 100 mM after 48 hrs by XTT reduction assay relative to control; design: scale not given: the % may be the effect or the level left; outline: as §1
[37] = tested on: Nakaseomyces glabratus; test: Antibiofilm activity against Candida glabrata 18a10 by two dimensional checkerboard dilution method in presence of anidulafungin; outline: as §1
[38] = tested on: Candida albicans; test: Antibiofilm activity against Candida albicans 17a18 by two dimensional checkerboard dilution method in presence of anidulafungin; outline: as §1
[39] = tested on: Candida albicans; test: Potentiation of anidulafungin-induced antibiofilm activity against Candida albicans ATCC 90028 at 0.1 uM to 100 mM after 48 hrs by XTT reduction assay relative to control; design: scale not given: the % may be the effect or the level left; outline: as §1

Row | SMILES | MIC [1] | MIC [2] | MIC [3] | MIC [4] | MIC [5] | MIC [6] | MIC [7] | MIC [8] | Ratio [9] | Ratio [10] | Activity [11] [%] | fractional inhibitory concentration index (FICI) [12] | Ratio [13] | MIC [14] [µM] | Activity [15] [%] | Activity [16] [%] | Activity [17] [%] | Activity [18] [%] | Activity [19] [%] | Activity [20] [%] | further results
1 | CCCCCOc1ccc(-c2ccc(-c3ccc(C(=O)N[C@@H]4C[C@@H](O)[C@@H](O)NC(=O)[C@@H]5[C@@H](O)[C@@H](C)CN5C(=O)[C@H]([C@@H](C)O)NC(=O)[C@H]([C@H](O)[C@@H](O)c5ccc(O)cc5)NC(=O)[C@@H]5C[C@@H](O)CN5C(=O)[C@H]([C@H](C)O)NC4=O)cc3)cc2)cc1 | 2 µg/mL | 2 µg/mL | 2 µg/mL | 2 µg/mL | 2 µg/mL | 2 µg/mL | 2 µg/mL | 2 µg/mL | – | – | – | – | – | – | – | – | – | – | – | – | –
2 | CC(=O)Oc1ccccc1C(=O)O [ASPIRIN] | 1000 µM | 1000 µM | 200 µM | 200 µM | 200 µM | 200 µM | 200 µM | 1000 µM | 0.05 | 0.05 | 45.32 | 0.1 | 0.1 | 10 | 51.74 | 32.32 | 46.22 | 82.81 | 29.02 | 49.78 | Activity [21]: 41.54%; fractional inhibitory concentration index (FICI) [22]: 0.1; Ratio [23]: 0.05; fractional inhibitory concentration index (FICI) [24]: 0.1; Activity [25]: 50.37%; fractional inhibitory concentration index (FICI) [26]: 0.1; MIC [27]: 10 µM; MIC [28]: 100 µM; Ratio [29]: 0.05; fractional inhibitory concentration index (FICI) [30]: 0.15; fractional inhibitory concentration index (FICI) [31]: 0.1; fractional inhibitory concentration index (FICI) [32]: 0.15; fractional inhibitory concentration index (FICI) [33]: 0.1; MIC [34]: 100 µM; fractional inhibitory concentration index (FICI) [35]: 0.15; Activity [36]: 46.55%; MIC [37]: 10 µM; MIC [38]: 10 µM; Activity [39]: 57.84%
3 | O=C([O-])Cc1ccccc1Nc1c(Cl)cccc1Cl.[Na+] [DICLOFENAC SODIUM] | 100000 µM | 100000 µM | 100000 µM | 100000 µM | 100000 µM | 100000 µM | 100000 µM | 100000 µM | 0.05 | 0.05 | 55.64 | 0.1 | 0.05 | 5000 | 64.25 | 44.54 | 57.87 | 66.15 | 54.44 | 65.96 | Activity [21]: 54.28%; fractional inhibitory concentration index (FICI) [22]: 0.3; Ratio [23]: 0.2; fractional inhibitory concentration index (FICI) [24]: 0.1; Activity [25]: 57.69%; fractional inhibitory concentration index (FICI) [26]: 0.3; MIC [27]: 5000 µM; MIC [28]: 5000 µM; Ratio [29]: 0.05; fractional inhibitory concentration index (FICI) [30]: 0.45; fractional inhibitory concentration index (FICI) [31]: 0.1; fractional inhibitory concentration index (FICI) [32]: 0.1; fractional inhibitory concentration index (FICI) [33]: 0.3; MIC [34]: 40000 µM; fractional inhibitory concentration index (FICI) [35]: 0.45; Activity [36]: 55.33%; MIC [37]: 20000 µM; MIC [38]: 5000 µM; Activity [39]: 71.04%
4 | CC(C)Cc1ccc(C(C)C(=O)O)cc1 (stereo not given) [IBUPROFEN] | 1000 µM | 1000 µM | 200 µM | 1000 µM | 200 µM | 1000 µM | 200 µM | 200 µM | 0.05 | 0.05 | 52.11 | 0.3 | 0.1 | 50 | 64.22 | 53.44 | 56.78 | 59.51 | 57.23 | 57.46 | Activity [21]: 51.31%; fractional inhibitory concentration index (FICI) [22]: 0.25; Ratio [23]: 0.2; fractional inhibitory concentration index (FICI) [24]: 0.25; Activity [25]: 53.32%; fractional inhibitory concentration index (FICI) [26]: 0.25; MIC [27]: 1000 µM; MIC [28]: 1000 µM; Ratio [29]: 0.1; fractional inhibitory concentration index (FICI) [30]: 0.3; fractional inhibitory concentration index (FICI) [31]: 0.25; fractional inhibitory concentration index (FICI) [32]: 0.3; fractional inhibitory concentration index (FICI) [33]: 0.25; MIC [34]: 20 µM; fractional inhibitory concentration index (FICI) [35]: 0.3; Activity [36]: 24.51%; MIC [37]: 40 µM; MIC [38]: 50 µM; Activity [39]: 61.43%
